Laboratory results: ChEMBL document CHEMBL4270662, “Discovery of Orally Active Inhibitors of Brahma Homolog (BRM)/SMARCA2 ATPase Activity for the Treatment of Brahma Related Gene 1 (BRG1)/SMARCA4-Mutant Cancers” (J Med Chem, 2018)
Values after ≈ are worked out from the molar mass of the structure shown. Active and inactive are the calls of the source. The calls are words filed in the database; no cut-off is given here.

How the values were obtained:
[1] = Inhibition of BRM/BRG1 mutant in human RERF-LC-A1 cells assessed as reduction in KRT80 gene expression after 24 hrs by luciferase reporter gene assay; format: cell-based
[2] = Inhibition of BRM/BRG1 mutant-dependant cell proliferation in human SKMEL5 cells after 6 days by celltiter-glo luminescent cell viability assay; format: cell-based; conditions: SK-MEL-5, 144 h
Mus musculus [3] = assay: In vivo inhibition of BRM/BRG1 mutant in human RERF-LC-A1 cells xenografted in po dosed athymic nude mouse assessed as reduction in KRT80 gene expression after 7 to 24 hrs by real-time PCR method; format: functional, organism-based
Outline: (§1)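 RERF-LC-AI tumor-bearing nude mice received oral compound daily, suspended in 0.5% methyl cellulose and 0.5% Tween 80 in water, at 7.5 or 20 mg/kg. Tumor KRT80 mRNA was measured at several post-dose time points, including 7 h and 16 h onward.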

SBC-5 = assay: Antiproliferative activity against human SBC5 cells assessed as cell growth inhibition after 6 days by celltiter-glo luminescent cell viability assay; format: functional, cell-based; conditions: SBC-5, 144 h
Mus musculus [4] = assay: In vivo inhibition of BRM/BRG1 mutant in human RERF-LC-A1 cells xenografted in athymic nude mouse assessed as reduction in KRT80 gene expression at 20 mg/kg, po after 16 to 24 hrs by real-time PCR method; format: functional, organism-based; outline: as §1
[5] = Thermodynamic solubility of the compound at 1 mg/ml pH 6.8 after 16 to 24 hrs by shake-flask method; format: physicochemical; conditions: buffer, read-out: Therm_solubility
RERF-LC-AI [6] = assay: Anti-tumor activity in human RERF-LC-A1 cells xenografted in athymic nude mouse assessed as tumor growth inhibition at 20 mg/kg, po administered for 3 weeks measured twice per week during compound dosing relative to control; format: functional; conditions: 504 h, read-out: TGI
Outline: (§2)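 Nude mice bearing RERF-LC-AI xenografts were dosed orally with a suspension in 0.5% methyl cellulose and 0.5% Tween 80 in water. Dosing was daily for 3 weeks at 7.5 or 20 mg/kg. Tumor growth and tolerability were followed during dosing.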

RERF-LC-AI [7] = assay: Anti-tumor activity in human RERF-LC-A1 cells xenografted in athymic nude mouse assessed as tumor growth at 30 mg/kg, po administered daily for 4 consecutive days followed by incubation for next 3 days in absence of compounds relative to control; format: functional
Mus musculus [8] = assay: In vivo inhibition of BRM/BRG1 mutant in human RERF-LC-A1 cells xenografted in athymic nude mouse assessed as reduction in KRT80 gene expression at 20 mg/kg, po after 7 hrs by real-time PCR method; format: functional; outline: as §1
[9] = target: T1, SWI/SNF-related matrix-associated actin-dependent regulator of chromatin subfamily A member 4 (Homo sapiens, UniProt P51532); assay: Inhibition of recombinant His6-tagged BRG1 ATPase-SnAC (658 to 1361 residues) (unknown origin) expressed in insect sf9 cells preincubated for 5 mins followed by pCMV-dR8.91 plasmid and ATP addition measured after 60 mins by ADP-Glo assay
T1 sequence (P51532 whole entry, the tested form may be a part): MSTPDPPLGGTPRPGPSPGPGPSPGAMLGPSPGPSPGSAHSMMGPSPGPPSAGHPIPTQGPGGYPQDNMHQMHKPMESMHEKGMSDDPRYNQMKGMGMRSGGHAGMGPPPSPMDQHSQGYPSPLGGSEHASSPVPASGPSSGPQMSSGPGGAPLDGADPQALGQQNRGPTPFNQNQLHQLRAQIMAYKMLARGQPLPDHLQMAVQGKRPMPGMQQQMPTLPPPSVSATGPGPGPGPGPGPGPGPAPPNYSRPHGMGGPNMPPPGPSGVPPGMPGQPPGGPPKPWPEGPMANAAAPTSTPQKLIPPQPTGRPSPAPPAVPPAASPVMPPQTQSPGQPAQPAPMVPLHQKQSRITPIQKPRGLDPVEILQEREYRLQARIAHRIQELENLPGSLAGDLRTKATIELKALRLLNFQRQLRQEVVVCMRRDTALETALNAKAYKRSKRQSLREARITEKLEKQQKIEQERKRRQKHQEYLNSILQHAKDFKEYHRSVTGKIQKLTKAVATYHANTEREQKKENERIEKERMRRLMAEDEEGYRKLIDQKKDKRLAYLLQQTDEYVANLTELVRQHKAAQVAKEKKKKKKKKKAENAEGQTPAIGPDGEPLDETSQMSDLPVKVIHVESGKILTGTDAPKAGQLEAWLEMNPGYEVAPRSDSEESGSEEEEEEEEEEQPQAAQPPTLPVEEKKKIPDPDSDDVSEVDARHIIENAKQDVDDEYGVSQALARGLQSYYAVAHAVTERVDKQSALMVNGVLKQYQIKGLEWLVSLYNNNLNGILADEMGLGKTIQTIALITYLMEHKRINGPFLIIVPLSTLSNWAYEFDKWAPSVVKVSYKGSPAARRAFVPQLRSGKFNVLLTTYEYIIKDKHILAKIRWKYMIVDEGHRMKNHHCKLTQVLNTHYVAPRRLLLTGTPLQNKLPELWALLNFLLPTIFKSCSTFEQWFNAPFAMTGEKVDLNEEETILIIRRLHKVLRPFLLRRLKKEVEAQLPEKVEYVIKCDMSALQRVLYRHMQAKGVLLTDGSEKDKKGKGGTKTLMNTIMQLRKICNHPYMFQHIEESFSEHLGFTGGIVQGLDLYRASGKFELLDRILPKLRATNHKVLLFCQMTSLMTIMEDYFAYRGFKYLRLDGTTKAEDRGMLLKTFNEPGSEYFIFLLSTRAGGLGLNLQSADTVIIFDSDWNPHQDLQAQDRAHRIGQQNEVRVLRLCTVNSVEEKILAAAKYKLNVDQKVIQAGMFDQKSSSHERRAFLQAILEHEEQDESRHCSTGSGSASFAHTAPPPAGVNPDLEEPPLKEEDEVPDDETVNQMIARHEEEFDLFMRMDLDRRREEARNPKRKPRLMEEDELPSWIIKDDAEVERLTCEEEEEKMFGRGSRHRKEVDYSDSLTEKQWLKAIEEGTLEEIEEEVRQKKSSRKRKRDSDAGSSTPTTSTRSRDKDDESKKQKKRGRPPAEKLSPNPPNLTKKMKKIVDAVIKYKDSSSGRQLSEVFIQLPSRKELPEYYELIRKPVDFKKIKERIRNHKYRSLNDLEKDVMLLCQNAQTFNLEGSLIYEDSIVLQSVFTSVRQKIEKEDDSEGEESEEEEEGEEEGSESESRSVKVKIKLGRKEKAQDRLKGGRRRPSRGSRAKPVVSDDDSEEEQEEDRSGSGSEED

Mus musculus [10] = assay: Time required for unbound plasma concentration to reach above in vitro unbound EC50 for reduction in BRM/BRG1 mutant-induced KRT80 gene expression in human RERF-LC-A1 cells in athymic nude mouse at 20 mg/kg, po administered daily for 3 weeks; format: ADME, organism-based; conditions: in vivo, 504 h
Outline: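 Nude mice bearing RERF-LC-AI tumors were dosed orally once daily for 3 weeks at 20 mg/kg. The dose was a suspension in 0.5% methyl cellulose and 0.5% Tween 80 in water. Unbound plasma concentrations over time were compared with the cellular KRT80 EC50.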

[11] = Inhibition of BRM/BRG1 mutant in human NCI-H1299 cells assessed as reduction in KRT80 gene expression after 24 hrs by luciferase reporter gene assay; format: cell-based; conditions: NCI-H1299, 24 h
Outline: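 NCI-H1299 cells carry NanoLuc knocked into the endogenous KRT80 locus and are grown in RPMI-1640 with 10% FBS. Plated at 500 cells/well and left overnight, then dosed over 10 points in 3-fold dilutions from 10 µM.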

[12] = target: T2, SWI/SNF-related matrix-associated actin-dependent regulator of chromatin subfamily A member 2 (Homo sapiens, UniProt P51531); assay: Inhibition of recombinant His10-tagged ZZ-HCV3C-BRM ATPase-SnAC (636 to 1331 residues) (unknown origin) expressed in insect sf9 cells preincubated for 5 mins followed by pCMV-dR8.91 plasmid and ATP addition measured after 60 mins by ADP-Glo assay
T2 sequence (P51531 whole entry, the tested form may be a part): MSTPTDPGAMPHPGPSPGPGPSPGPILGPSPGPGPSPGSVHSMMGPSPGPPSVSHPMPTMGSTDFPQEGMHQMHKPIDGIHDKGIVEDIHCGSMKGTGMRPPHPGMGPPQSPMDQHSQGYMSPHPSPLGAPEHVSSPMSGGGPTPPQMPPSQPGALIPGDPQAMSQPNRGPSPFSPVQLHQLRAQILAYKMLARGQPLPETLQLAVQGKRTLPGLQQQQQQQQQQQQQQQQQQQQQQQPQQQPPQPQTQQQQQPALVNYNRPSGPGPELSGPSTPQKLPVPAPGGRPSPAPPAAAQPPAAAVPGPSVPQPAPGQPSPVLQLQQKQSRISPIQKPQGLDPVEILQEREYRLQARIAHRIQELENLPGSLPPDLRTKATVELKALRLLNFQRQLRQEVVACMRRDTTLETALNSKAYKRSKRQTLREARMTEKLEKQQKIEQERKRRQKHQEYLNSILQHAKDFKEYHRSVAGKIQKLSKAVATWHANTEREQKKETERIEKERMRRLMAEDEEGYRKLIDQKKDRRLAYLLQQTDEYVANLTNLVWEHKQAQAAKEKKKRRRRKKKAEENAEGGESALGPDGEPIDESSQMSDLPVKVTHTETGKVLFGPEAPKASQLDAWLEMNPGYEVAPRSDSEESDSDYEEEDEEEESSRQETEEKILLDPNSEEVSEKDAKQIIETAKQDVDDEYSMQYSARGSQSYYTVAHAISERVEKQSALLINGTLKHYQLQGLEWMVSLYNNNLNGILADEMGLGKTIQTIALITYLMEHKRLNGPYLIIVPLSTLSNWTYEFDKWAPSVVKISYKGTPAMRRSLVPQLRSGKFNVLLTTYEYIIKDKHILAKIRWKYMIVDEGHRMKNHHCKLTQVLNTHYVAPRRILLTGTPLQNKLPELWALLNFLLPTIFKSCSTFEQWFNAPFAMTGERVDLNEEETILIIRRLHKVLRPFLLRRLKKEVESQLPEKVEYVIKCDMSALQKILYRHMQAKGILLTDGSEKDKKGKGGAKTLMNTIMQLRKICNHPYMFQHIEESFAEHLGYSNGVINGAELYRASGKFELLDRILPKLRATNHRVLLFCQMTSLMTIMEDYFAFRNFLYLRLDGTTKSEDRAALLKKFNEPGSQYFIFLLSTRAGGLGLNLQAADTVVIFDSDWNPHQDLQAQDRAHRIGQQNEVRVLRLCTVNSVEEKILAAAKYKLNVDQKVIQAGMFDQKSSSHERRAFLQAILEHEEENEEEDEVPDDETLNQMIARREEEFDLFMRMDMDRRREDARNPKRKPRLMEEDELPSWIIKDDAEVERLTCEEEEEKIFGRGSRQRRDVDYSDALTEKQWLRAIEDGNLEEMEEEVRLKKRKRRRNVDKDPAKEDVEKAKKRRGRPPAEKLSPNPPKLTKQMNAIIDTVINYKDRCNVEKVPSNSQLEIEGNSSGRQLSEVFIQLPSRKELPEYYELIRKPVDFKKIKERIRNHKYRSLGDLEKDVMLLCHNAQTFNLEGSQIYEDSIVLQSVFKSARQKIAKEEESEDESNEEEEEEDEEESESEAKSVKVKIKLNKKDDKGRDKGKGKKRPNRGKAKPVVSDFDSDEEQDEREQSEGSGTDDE

Mus musculus [13] = assay: Toxicity in athymic nude mouse xenografted with human RERF-LC-A1 cells up to 20 mg/kg, po administered for 3 weeks; format: organism-based; conditions: in vivo, 504 h; outline: as §2
RERF-LC-AI [14] = assay: Anti-tumor activity in human RERF-LC-A1 cells xenografted in athymic nude mouse assessed as tumor growth inhibition at 7.5 mg/kg, po administered for 3 weeks measured twice per week during compound dosing relative to control; format: functional; conditions: 504 h, read-out: TGI; outline: as §2
Mus musculus [15] = assay: In vivo inhibition of […] in human RERF-LC-A1 cells xenografted in athymic nude mouse assessed as reduction in KRT80 mRNA expression at 20 mg/kg, po measured at 16 hrs post last dose of 3 weeks of daily dosing by RT-PCR analysis; format: functional, organism-based; outline: as §1
[16] = target: T1, SWI/SNF-related matrix-associated actin-dependent regulator of chromatin subfamily A member 4; assay: Binding affinity to BRG1 ATPase-SnAC domain (unknown origin) expressed in insect sf9 cells assessed as change in melting temperature at 500 uM by DSF-assay (reference value: 0 degreeC)
[17] = target: T2, SWI/SNF-related matrix-associated actin-dependent regulator of chromatin subfamily A member 2; assay: Binding affinity to N-terminal MBP-fused human BRM RecA domain (705 to 960 residues) expressed in Escherichia coli BL21 Star (DE3) by ITC method
[18] = target: SWI/SNF-related matrix-associated actin-dependent regulator of chromatin subfamily A member 2 (Homo sapiens, UniProt P51531, E852Q); assay: Binding affinity to N-terminal MBP-fused human BRM RecA domain E852Q mutant expressed in Escherichia coli BL21 Star (DE3) by ITC method
Sequence of SWI/SNF-related matrix-associated actin-dependent regulator of chromatin subfamily A member 2 (Homo sapiens, UniProt P51531, E852Q) (P51531 whole entry E852Q, the tested form may be a part): as the sequence (P51531 whole entry, the tested form may be a part) above, with E852Q counted along it

[19] = Thermodynamic solubility of the compound at 1 mg/ml pH 1 after 16 to 24 hrs by shake-flask method; format: physicochemical; conditions: buffer, read-out: Therm_solubility
[20] = target: T2, SWI/SNF-related matrix-associated actin-dependent regulator of chromatin subfamily A member 2; assay: Binding affinity to N-terminal avi-tagged BRM ATPase-SnAC domain (unknown origin) in presence of ADP by SPR assay
Outline: (§3)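 SPR at 10 °C: about 2000 RU of N-terminal Avi-tagged BRM ATPase-SnAC captured on a streptavidin chip, with a blank reference cell. Compound dose series injected 60 s at 100 µL/min with 120 s dissociation; data solvent-corrected, double-referenced and fit 1:1 for KD.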

[21] = target: T1, SWI/SNF-related matrix-associated actin-dependent regulator of chromatin subfamily A member 4; assay: Binding affinity to BRG1 ATPase-SnAC domain (unknown origin) expressed in insect sf9 cells assessed as change in melting temperature at 100 uM by DSF-assay (reference value: 0 degreeC)
[22] = target: T1, SWI/SNF-related matrix-associated actin-dependent regulator of chromatin subfamily A member 4; assay: Binding affinity to BRG1 ATPase-SnAC domain (unknown origin) expressed in insect sf9 cells assessed as change in melting temperature at 100 uM in presence of ADP by DSF-assay (reference value: 0 degreeC)
[23] = target: T2, SWI/SNF-related matrix-associated actin-dependent regulator of chromatin subfamily A member 2; assay: Binding affinity to N-terminal avi-tagged BRM ATPase-SnAC domain (unknown origin) in absence of ADP by SPR assay; outline: as §3
[24] = target: T2, SWI/SNF-related matrix-associated actin-dependent regulator of chromatin subfamily A member 2; assay: Inhibition of full length BRM ATPase (1 to 1572 residues) (unknown origin) expressed in insect sf9 cells preincubated for 5 mins followed by pCMV-dR8.91 plasmid and ATP addition measured after 60 mins by ADP-Glo assay
Outline: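 Full-length BRM (1-1572), purified from Sf9 cells by Ni or anti-FLAG affinity, then anion exchange and size exclusion. Reaction run 60 min at room temperature; ADP-Glo luminescence read-out; IC50 from duplicate means.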

[25] = target: T1, SWI/SNF-related matrix-associated actin-dependent regulator of chromatin subfamily A member 4; assay: Binding affinity to His6-tagged BRG1 ATPase-SnAC (658 to 1361 residues) (unknown origin) expressed in insect sf9 cells by ITC method
[26] = target: T2, SWI/SNF-related matrix-associated actin-dependent regulator of chromatin subfamily A member 2; assay: Inhibition of recombinant His10-tagged ZZ-HCV3C-BRM ATPase-SnAC (636 to 1331 residues) (unknown origin) expressed in insect sf9 cells preincubated for 5 mins followed by pCMV-dR8.91 and 10 times ATP addition measured after 60 mins by ADP-Glo assay
Outline: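 BRM residues 636-1331 (tag removed by HCV3C cleavage), 5 nM final, preincubated with compound for 5 min at room temperature. Reaction started with ATP at 10x Km plus 2 nM pCMV-dR8.91 plasmid, run 60 min. ADP-Glo luminescence read; IC50 by nonlinear regression of duplicate averages.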

SMILES | EC50 [2] [nM] | EC50 (SBC-5) [nM] | IC50 [9] [nM] | EC50 [11] [nM] | IC50 [12] [nM] | other results
O=C(Nc1cc(C(F)F)ns1)Nc1cc(F)ncc1CO | 4 | > 10000 | < 5 | 10 | < 5 | EC50 [1]: 10 nM; inhibition (Mus musculus [3]): Dose-dependent effect; inhibition (Mus musculus [4]): inactive; solubility thermodynamic [5]: 34 µM (≈ 10.8 µg/mL); inhibition in vivo at 20 mg/kg (RERF-LC-AI [6]): 55%; T/C (RERF-LC-AI [7]): 30%; inhibition in vivo at 20 mg/kg (Mus musculus [8]): ≤ 90%; Time (Mus musculus [10]): 12 h; Activity (Mus musculus [13]): Non-Toxic; inhibition in vivo at 7.5 mg/kg (RERF-LC-AI [14]): 21%; inhibition (Mus musculus [15]): Dose-dependent effect
Nc1ncnc2c1ncn2[C@@H]1O[C@H](COP(=O)(O)OP(=O)(O)O)[C@@H](O)[C@H]1O | – | – | – | – | – | ΔTm [16]: 3.1 °C
Cc1cc(NC(=O)Nc2ccnc(Cl)c2)ccn1 | – | – | 150 | – | 200 | –
O=C(Nc1ccnc(Cl)c1)Nc1cc(C(F)F)ns1 | 31 | 6300 | – | 360 | – | Kd [17]: 13 nM; Kd [18]: > 10000 nM
O=C(Nc1ccnc(Cl)c1)Nc1ccnc(C(F)F)c1 | – | – | – | – | 110 | –
Nc1cnc(Cl)cc1NC(=O)Nc1cc(C(F)F)ns1 | 13 | > 10000 | < 5 | 26 | < 5 | solubility thermodynamic [5]: 40 µM (≈ 12.8 µg/mL)
Nc1cnc(F)cc1NC(=O)Nc1cc(C(F)F)ns1 | 5 | > 10000 | < 5 | 10 | < 5 | solubility thermodynamic [5]: 92 µM (≈ 27.9 µg/mL)
O=C(Nc1ccncc1)Nc1ccnc(Cl)c1 | – | – | 770 | – | 1100 | solubility thermodynamic [5]: 330 µM (≈ 82.1 µg/mL); solubility thermodynamic [19]: 3100 µM (≈ 771 µg/mL); Kd [20]: 450 nM; ΔTm [21]: 3.8 °C; ΔTm [22]: 5.8 °C; Activity [23]: Dose-dependent effect; Kd [23]: 87 nM; IC50 [24]: 8100 nM; Kd [25]: 280 nM; inhibition [26]: Active
Cc1csc(NC(=O)Nc2ccnc(Cl)c2)n1 | – | – | 570 | – | 970 | –
Cc1c[nH]c(NC(=O)Nc2ccnc(Cl)c2)n1 | – | – | – | – | > 50000 | –
O=C(Nc1ccnc(Cl)c1)Nc1ccccn1 | – | – | 1700 | – | 3800 | –
O=C(Nc1ccnc(Cl)c1)Nc1ccnc(C(F)(F)F)c1 | – | – | 30 | – | 60 | –
O=C(Nc1cc(C(F)F)ns1)Nc1cc(Cl)ncc1CO | 13 | > 10000 | < 5 | 42 | < 5 | –
O=C(Nc1ccnc(Cl)c1)Nc1cc(C(F)(F)F)ns1 | 130 | > 10000 | – | 930 | – | –
Cc1cc(NC(=O)Nc2ccnc(Cl)c2)sn1 | 650 | > 10000 | – | > 10000 | – | –
